# Laboratory results from ChEMBL document CHEMBL4402582, “Garcinoic Acid Is a Natural and Selective Agonist of Pregnane X Receptor” (J Med Chem, 2020).
# Active and inactive are the calls of the source. The calls are words filed in the database; no cut-off is given here.
# Legend:
# Mus musculus [1] = test: Induction of PXR protein expression in C57BL/6 mouse liver at 5 to 25 mg dosed as oral gavage as single bolus and measured after 24 hrs relative to control; format: functional, organism-based
# Summary of the method: (§1)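 Male C57BL/6 mice, 6–7 weeks old, three per group. Single oral gavage bolus of 5, 10 or 25 mg in olive oil vehicle; vehicle-only controls. Killed at 24 h. Tissue PXR mRNA measured; PXR, CYP3A11 and MDR1 protein measured by immunoblot.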
# [2] = biological target: T1, Nuclear receptor subfamily 1 group I member 2 (Homo sapiens, UniProt O75469); test: Agonist activity at PXR in human HepG2 cells transfected with PXR siRNA at 10 to 50 uM incubated for 24 hrs; format: cell-based; settings: hepg2, 24 h
# T1 sequence (O75469 whole entry): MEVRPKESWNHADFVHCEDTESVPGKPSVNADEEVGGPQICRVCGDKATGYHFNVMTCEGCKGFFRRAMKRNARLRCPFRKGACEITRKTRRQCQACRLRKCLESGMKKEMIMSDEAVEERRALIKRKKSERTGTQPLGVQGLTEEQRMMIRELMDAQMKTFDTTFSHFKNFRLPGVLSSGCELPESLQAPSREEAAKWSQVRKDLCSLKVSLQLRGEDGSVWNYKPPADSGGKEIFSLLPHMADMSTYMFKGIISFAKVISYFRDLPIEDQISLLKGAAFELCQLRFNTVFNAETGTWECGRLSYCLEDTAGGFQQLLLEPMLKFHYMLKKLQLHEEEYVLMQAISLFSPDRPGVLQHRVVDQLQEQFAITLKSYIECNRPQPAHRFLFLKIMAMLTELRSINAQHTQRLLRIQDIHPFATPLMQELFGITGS
# Summary of the method: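 HepG2 cells reverse-transfected with PXR siRNA using lipofectamine RNAiMAX; after 24 h silencing, treated with compound for a further 24 h. PXR and CYP3A4 transcription responses measured.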
# [3] = biological target: T1, Nuclear receptor subfamily 1 group I member 2; test: Agonist activity at PXR in human HepaRG cells assessed as reversion of PXR antagonist sulforaphane-induced suppression of PXR expression at 10 uM incubated for 24 hrs by immunoblot analysis; format: cell-based
# [4] = Toxicity in C57BL/6 mouse assessed as effect on animal behavior at <=25 mg dosed as oral gavage as single bolus and measured after 24 hrs relative to control; format: organism-based; settings: in vivo
# Summary of the method: (§2)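 Male C57BL/6 mice, 6–7 weeks old, three per group. Single oral gavage bolus of 5, 10, 25, 50 or 100 mg in olive oil vehicle. Observed at 24 h for mortality, gross appearance and behavior, then post-mortem examination of liver and main organs.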
# Mus musculus [5] = test: Induction of PXR mRNA expression in C57BL/6 mouse intestine at 5 to 25 mg dosed as oral gavage as single bolus and measured after 24 hrs relative to control; format: functional, organism-based; summary of the method: as §1
# [6] = biological target: T1, Nuclear receptor subfamily 1 group I member 2; test: Agonist activity at His-tagged PXR-LBD/SRC-1p (unknown origin) expressed in Escherichia coli BL21(DE3) by coactivator recruitment based Alpha-screen assay; settings: read-out: EC50
# Mus musculus [7] = test: Induction of PXR protein expression in C57BL/6 mouse hepatic parenchyma assessed as induction of localization of PXR protein at sinusoidal endothelial cells at 5 to 25 mg dosed as oral gavage as single bolus and measured after 24 hrs by IHC analysis relative to control; format: functional, organism-based
# Summary of the method: (§3)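 Male C57BL/6 mice, 6–7 weeks old, three per group. Single oral gavage bolus (5–25 mg) in olive oil; vehicle controls; killed at 24 h. Liver and gut formalin-fixed, paraffin-embedded; 4 μm sections stained with H&E. PXR IHC with polyclonal antibody at 1:200 on an automated stainer with polymer detection.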
# Mus musculus [8] = test: Induction of PXR protein expression in C57BL/6 mouse hepatic parenchyma assessed as induction of localization of PXR protein at hepatocytes around centro-lobular veins at 25 mg dosed as oral gavage as single bolus and measured after 24 hrs by IHC analysis relative to control; format: functional, organism-based; summary of the method: as §3
# [9] = biological target: T1, Nuclear receptor subfamily 1 group I member 2; test: Agonist activity at PXR in human HT29 cells assessed as increase in PXR protein expression at 1 to 25 uM incubated for 24 hrs by immunoblot analysis; format: cell-based
# Mus musculus [10] = test: Induction of PXR protein expression in C57BL/6 mouse intestine assessed as induction of localization of PXR protein at glandular epithelium of crypts at base of mucosa epithelium at 5 to 25 mg dosed as oral gavage as single bolus and measured after 24 hrs by IHC analysis relative to control; format: functional, organism-based; summary of the method: as §3
# Mus musculus [11] = test: Induction of PXR-dependent CYP3A11 protein expression in C57BL/6 mouse liver at 5 to 25 mg dosed as oral gavage as single bolus and measured after 24 hrs relative to control; format: functional, organism-based; summary of the method: as §1
# [12] = biological target: T1, Nuclear receptor subfamily 1 group I member 2; test: Agonist activity at PXR in human HT29 cells assessed as increase in CYP3A4 protein expression at 1 to 25 uM incubated for 24 hrs by immunoblot analysis; format: cell-based
# [13] = biological target: T1, Nuclear receptor subfamily 1 group I member 2; test: Binding affinity to His-tagged PXR-LBD (unknown origin) expressed in Escherichia coli BL21 Gold by ITC analysis
# Summary of the method: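 ITC at 37 °C in 25 mM HEPES pH 7.5, 150 mM NaCl, 8% v/v DMSO final. His-tagged PXR-LBD (tag not removed, gel-filtration purified) at 3 μM in cell; ligand at 60 μM in syringe, injected in 10 μL aliquots.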
# Mus musculus [14] = test: Induction of PXR protein expression in C57BL/6 mouse hepatic parenchyma assessed as induction of localization of PXR protein at hepatocytes around lobular midzonal area at 25 mg dosed as oral gavage as single bolus and measured after 24 hrs by IHC analysis relative to control; format: functional, organism-based; summary of the method: as §3
# [15] = biological target: T1, Nuclear receptor subfamily 1 group I member 2; test: Agonist activity at PXR in human HepG2 cells assessed as increase in CYP3A4 protein expression at 1 to 25 uM incubated for 24 hrs by immunoblot analysis; format: cell-based; settings: hepg2, 24 h
# Summary of the method: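 HepG2 cells, passages 2–10, treated 24 h with 1 and 25 μM. Lysates sonicated on ice; 20 μg protein run on 10–12% SDS-PAGE and immunoblotted with anti-PXR or anti-CYP3A4. Bands normalized to housekeeping protein and expressed relative to control (=1).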
# [16] = biological target: T1, Nuclear receptor subfamily 1 group I member 2; test: Agonist activity at PXR in human HT29-MTX cells assessed as increase in CYP3A4 protein expression at 1 to 25 uM incubated for 24 hrs by immunoblot analysis; format: cell-based
# [17] = biological target: T1, Nuclear receptor subfamily 1 group I member 2; test: Agonist activity at PXR in human HepaRG cells assessed as reversion of PXR binding at 10 uM incubated for 24 hrs by immunoblot analysis; format: cell-based
# [18] = biological target: T1, Nuclear receptor subfamily 1 group I member 2; test: Agonist activity at PXR in human HepG2 cells assessed as stimulation of CYP450-mediated alpha-tocopherol metabolites production at 25 uM; format: cell-based; settings: hepg2, 25 µM
# [19] = Toxicity in C57BL/6 mouse assessed as effect on gross appearance at <=25 mg dosed as oral gavage as single bolus and measured after 24 hrs relative to control; format: organism-based; settings: in vivo; summary of the method: as §2
# [20] = Toxicity in C57BL/6 mouse assessed as mortality at 50 mg dosed as oral gavage as single bolus and measured after 24 hrs relative to control; format: organism-based; settings: in vivo, read-out: Activity
# Summary of the method: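 Male C57BL/6 wild-type mice aged 6–7 weeks, 3 per group. Single bolus by oral gavage in an olive-oil vehicle, with vehicle-only controls and dose groups of 5, 10, 25, 50 and 100 mg. Animals were checked 24 h after dosing by gross appearance and behaviour, then killed, and liver and main organs were examined post-mortem.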
compound,measurement,setting,value
C/C(=C\CC/C(C)=C/CC[C@]1(C)CCc2cc(O)cc(C)c2O1)CC/C=C(\C)C(=O)O,Activity,Mus musculus [1],Dose-dependent effect
same,Activity,[2],Not Active
same,Activity,[3],Active
same,Activity,[4],Non-Toxic
same,Activity,Mus musculus [5],Dose-dependent effect
same,EC50,[6],1300 nM
same,Activity,Mus musculus [7],Active
same,Activity,Mus musculus [8],Active
same,Activity,[9],Active
same,Activity,Mus musculus [10],Active
same,Activity,Mus musculus [11],Active
same,Activity,[12],Active
same,Kd,[13],330 nM
same,Activity,Mus musculus [14],Active
same,Activity,[15],Dose-dependent effect
same,Activity,[16],Active
same,Activity,[17],Active
same,Activity,[18],Active
same,Activity,[19],Non-Toxic
same,mortality at 24 h,[20],33%
